Laboratory results reported in publication PMC7547215 (Proceedings of the National Academy of Sciences of the …, 2020).
Read-outs that look alike come from different tables or passages of the source.

Experiments:
[1] = test system: A549 cells; assay: Cell survival; type: cell-based, human; settings: up to 25 μM (SU 3 to 25 μM), over 30 h
In short: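 Human A549 cells cultured with test compound across a concentration series. Dye-labelled cells imaged in real time, and percent survival calculated. Mean ± SD of three survival profiles.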

[2] = test system: RNase L; settings: cited from earlier work
[3] = target: RNase L; settings: read-out: IC50, ribonuclease activity of RNase L in vitro; cited from earlier work
[4] = target: T1, porcine RNase L (Sus scrofa, UniProt A5H025); assay: Fluorescence-based RNase L endoribonuclease cleavage assay; type: biochemical
T1 sequence (A5H025 1-743): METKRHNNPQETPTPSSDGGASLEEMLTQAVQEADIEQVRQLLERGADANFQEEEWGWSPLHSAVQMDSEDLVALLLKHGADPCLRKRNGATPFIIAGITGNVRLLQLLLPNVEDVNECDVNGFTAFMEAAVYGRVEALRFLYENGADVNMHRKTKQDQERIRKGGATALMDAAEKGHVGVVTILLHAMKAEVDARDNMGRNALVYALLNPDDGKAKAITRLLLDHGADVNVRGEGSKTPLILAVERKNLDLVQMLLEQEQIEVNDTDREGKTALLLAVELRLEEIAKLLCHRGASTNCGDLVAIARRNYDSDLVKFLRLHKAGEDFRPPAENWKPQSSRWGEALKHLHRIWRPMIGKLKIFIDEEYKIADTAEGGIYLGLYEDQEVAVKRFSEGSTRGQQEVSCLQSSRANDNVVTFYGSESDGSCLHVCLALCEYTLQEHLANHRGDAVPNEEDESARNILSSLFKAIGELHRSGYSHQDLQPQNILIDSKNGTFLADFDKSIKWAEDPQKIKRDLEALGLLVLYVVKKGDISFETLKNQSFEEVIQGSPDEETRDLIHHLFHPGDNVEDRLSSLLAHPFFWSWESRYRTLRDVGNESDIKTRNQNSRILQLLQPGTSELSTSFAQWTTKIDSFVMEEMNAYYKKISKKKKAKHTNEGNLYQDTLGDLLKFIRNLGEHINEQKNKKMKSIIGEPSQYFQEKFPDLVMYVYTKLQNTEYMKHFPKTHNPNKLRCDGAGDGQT

[5] = target: murine IRE1 (Mus musculus, UniProt Q9EQY0); assay: Fluorescence-based IRE1 endoribonuclease cleavage assay; type: biochemical
murine IRE1, sequence (Q9EQY0 21-977): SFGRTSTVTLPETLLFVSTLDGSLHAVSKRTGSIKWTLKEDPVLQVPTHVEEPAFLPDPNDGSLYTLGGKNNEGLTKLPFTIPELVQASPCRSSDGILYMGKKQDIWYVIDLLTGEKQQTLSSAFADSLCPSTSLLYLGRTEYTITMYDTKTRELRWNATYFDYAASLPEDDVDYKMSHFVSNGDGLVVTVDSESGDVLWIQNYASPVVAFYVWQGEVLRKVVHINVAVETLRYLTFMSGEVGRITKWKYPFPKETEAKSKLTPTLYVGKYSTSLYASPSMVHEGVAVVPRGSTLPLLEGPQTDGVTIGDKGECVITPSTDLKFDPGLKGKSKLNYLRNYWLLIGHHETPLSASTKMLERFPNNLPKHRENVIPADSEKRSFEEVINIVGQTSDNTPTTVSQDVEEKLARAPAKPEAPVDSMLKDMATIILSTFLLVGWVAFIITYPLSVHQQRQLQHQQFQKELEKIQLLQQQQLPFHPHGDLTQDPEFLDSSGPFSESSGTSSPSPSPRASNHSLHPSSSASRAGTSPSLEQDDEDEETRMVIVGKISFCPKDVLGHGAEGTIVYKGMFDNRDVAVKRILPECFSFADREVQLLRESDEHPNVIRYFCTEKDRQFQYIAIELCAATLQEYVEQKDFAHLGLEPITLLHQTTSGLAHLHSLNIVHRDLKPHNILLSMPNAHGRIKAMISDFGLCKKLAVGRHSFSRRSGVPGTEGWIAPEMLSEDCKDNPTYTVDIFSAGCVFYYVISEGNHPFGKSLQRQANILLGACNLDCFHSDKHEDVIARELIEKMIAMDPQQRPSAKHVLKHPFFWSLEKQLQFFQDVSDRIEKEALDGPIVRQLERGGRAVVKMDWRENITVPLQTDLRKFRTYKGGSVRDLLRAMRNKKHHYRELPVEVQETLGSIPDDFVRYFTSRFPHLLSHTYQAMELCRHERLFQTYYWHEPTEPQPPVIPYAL

[6] = test system: porcine RNase L H680N; assay: Differential scanning fluorimetry; type: binding
[7] = target: T1, porcine RNase L; assay: BODIPY-ATP fluorescence polarization binding/competition assay
[8] = test system: casein kinase IIalpha (CK2α); settings: cited from earlier work
[9] = target: T2, RNase L in human A549 cells (Homo sapiens, UniProt Q05823); assay: rRNA cleavage after pIC transfection in A549 cells; type: cell-based
T2 sequence (Q05823 1-741): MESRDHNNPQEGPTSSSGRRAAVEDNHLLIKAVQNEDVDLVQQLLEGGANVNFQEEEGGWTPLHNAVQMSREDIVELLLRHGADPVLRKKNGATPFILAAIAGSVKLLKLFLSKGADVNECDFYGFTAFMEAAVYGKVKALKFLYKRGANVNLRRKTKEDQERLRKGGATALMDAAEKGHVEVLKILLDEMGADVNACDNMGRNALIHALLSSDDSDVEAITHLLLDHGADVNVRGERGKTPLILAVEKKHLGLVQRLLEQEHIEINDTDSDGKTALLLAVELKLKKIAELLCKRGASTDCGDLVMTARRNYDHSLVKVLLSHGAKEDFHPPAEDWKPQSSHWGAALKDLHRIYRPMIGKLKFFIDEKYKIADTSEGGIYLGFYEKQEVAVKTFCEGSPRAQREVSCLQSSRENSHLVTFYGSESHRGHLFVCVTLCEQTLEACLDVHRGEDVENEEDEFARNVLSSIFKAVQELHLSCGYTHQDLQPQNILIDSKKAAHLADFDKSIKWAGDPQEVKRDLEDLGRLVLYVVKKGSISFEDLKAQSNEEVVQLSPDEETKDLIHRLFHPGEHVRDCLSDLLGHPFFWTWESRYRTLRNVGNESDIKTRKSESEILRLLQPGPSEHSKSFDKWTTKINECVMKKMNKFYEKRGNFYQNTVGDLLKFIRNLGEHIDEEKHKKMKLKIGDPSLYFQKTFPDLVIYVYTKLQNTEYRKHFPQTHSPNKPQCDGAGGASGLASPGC

[10] = target: Human CK2a (Homo sapiens, UniProt P68400); assay: In vitro inhibition of CK2α kinase activity; type: biochemical
Human CK2a, sequence (P68400 whole entry): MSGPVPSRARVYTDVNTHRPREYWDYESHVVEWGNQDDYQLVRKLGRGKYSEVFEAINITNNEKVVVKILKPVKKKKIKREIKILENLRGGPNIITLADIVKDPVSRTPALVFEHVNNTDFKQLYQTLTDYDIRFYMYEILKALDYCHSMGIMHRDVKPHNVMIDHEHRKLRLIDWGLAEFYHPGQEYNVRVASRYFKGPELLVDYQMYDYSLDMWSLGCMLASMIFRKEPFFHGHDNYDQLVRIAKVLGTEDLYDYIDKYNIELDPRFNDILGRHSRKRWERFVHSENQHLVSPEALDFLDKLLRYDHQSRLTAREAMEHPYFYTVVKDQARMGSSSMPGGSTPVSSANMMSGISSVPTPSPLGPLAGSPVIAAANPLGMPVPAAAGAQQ

[11] = target: glycogen phosphorylase b; settings: read-out: IC50, glycogen phosphorylase b; cited from earlier work

CCN(CC)CCNC(=O)c1c(C)[nH]c(/C=C2\C(=O)Nc3ccc(F)cc32)c1C [sunitinib]
Cytotoxicity [1]: considerable cytotoxicity
Concentration required for the repression of RNase L cleavage activity ([2]; in cells): ~5 µM
IC50 ([2]; read-out: IC50, antiviral function of RNase L in cells): 1000 nM
IC50 [3]: 1400 nM

Nc1ccc2ccc3c(N)ccc4ccc1c2c43 [1,6-diaminopyrene]
Effect on RNase L ribonuclease activity ([4]; Fig. 2): ineffective at complete inhibition
Effect on IRE1 ribonuclease activity ([5]; Fig. 2): ineffective at complete inhibition

Nc1ncnc2c1ncn2[C@@H]1O[C@H](COP(=O)(O)OP(=O)(O)OP(=O)(O)O)[C@@H](O)[C@H]1O [ATP]
Thermal stabilization of purified RNase L by ligand on its own [6]: pronounced stabilization
ΔTm of RNase L ([6]; named ligand(s) vs RNase L alone, SI Fig. S7, listed as ATP/MgCl2): 6 ± 0.2 °C

O=c1oc2c(O)c(O)cc3c(=O)oc4c(O)c(O)cc1c4c23 [EA, ellagic acid]
Competitive displacement of BODIPY-ATP from RNase L [7]: neither EA nor VAL could competitively displace
Potency of casein kinase II inhibition [8]: 20 nM
IC50 ([8]; read-out: IC50, casein kinase IIalpha (CK2α)): 40 nM
Cytotoxicity [1]: not cytotoxic
IC50 ([4]; IC50, RNase L ribonuclease activity, 10-point dose–response, commercially sourced fresh powder, Fig. 1C, mean ± SEM of four curves): 73.5 ± 0.2 nM
Decrease in potency in cells relative to in vitro against porcine RNase L ([9]; A549 and L929 cell lines): ~1,000 fold
pIC-induced RNA cleavage pattern ([9]; A549 cells, 3 h preincubation, 12 ng/mL pIC for 2 h): progressively reduced in a concentration-dependent manner
IC50 [5]: 270.6 ± 0.1 nM
IC50 [10]: 419 nM
IC50 [11]: 3200 nM
